According to ChEMBL document CHEMBL1142960, “Synthesis and structure-activity relationships for 2,4-dinitrobenzamide-5-mustards as prodrugs for the Escherichia coli nfsB nitroreductase in gene therapy” (J Med Chem, 2007):
Values after ≈ are worked out from the molar mass of the structure shown.

How the values were obtained:
[1] = system: EMT6; assay: Antitumor activity against mixed mouse EMT6/EMT6 NTRpuro cells injected in CD1 nude mouse assessed as cell kill at 133 umol/kg, ip in DMSO after 18 hrs; type: functional
[2] = system: WiDr; assay: Antiproliferative activity against human wild type WiDr NTR-ve cells after 18 hrs; type: functional, cell-based
[3] = Antiproliferative activity against human wild type Skov3 NTR-ve cells after 18 hrs; type: functional, cell-based
[4] = system: EMT6; assay: Selectivity ratio of IC50 for EMT6 NTR-ve cells to IC50 forEMT6 NTRpuro cells; type: functional, Mus musculus
[5] = system: V79; assay: Clonogenic survival of 97% V79 NTRoua cells in co-cultures with 3% V79 NTRpuro cells after 5 hrs by MCL assay; type: functional, Cricetulus griseus
Procedure, shortened: (§1)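 Multicellular layer cocultures of 3% V79-NTRpuro activators and 97% V79oua NTR-ve targets (ouabain-resistant), exposed to prodrug for 5 h. MCLs were then trypsin-dissociated and plated in ouabain or puromycin selective media for clonogenic survival. C10 (10% survival) interpolated for activators and targets; AC/TC ratio derived. Mean with SEM or range over independent experiments.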

[6] = Toxicity in ip dosed CD1 nude mouse in DMSO; type: organism-based; conditions: in vivo
Procedure, shortened: (§2)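 Maximum tolerated dose (MTD) determined in CD-1 nude mice after a single i.p. injection of prodrug, given in the vehicle named in each line.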

[7] = system: EMT6; assay: Antiproliferative activity against mouse EMT6 NTRpuro cells after 18 hrs; type: functional, cell-based; conditions: EMT6, 18 h
[8] = Stability in alpha MEM at 37 degC after 24 hrs; type: physicochemical; conditions: read-out: Stability
Procedure, shortened: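 Percent parent compound remaining, by HPLC, after holding in α-MEM with 5% fetal calf serum at 37 °C for 24 h.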

[9] = system: V79; assay: Selectivity ratio of IC50 for V79 NTR-ve cells to IC50 for V79 NTRpuro cells; type: functional, Cricetulus griseus
[10] = system: V79; assay: Clonogenic survival of V79 NTRoua cells after 5 hrs by MCL assay; type: functional, Cricetulus griseus
[11] = system: EMT6; assay: Antiproliferative activity against mouse wild type EMT6 NTR-ve cells after 18 hrs; type: functional, cell-based; conditions: EMT6, 18 h
[12] = system: V79; assay: Clonogenic survival of 3% V79 NTRpuro cells in co-cultures with 97% V79 NTRoua after 5 hrs by MCL assay; type: functional, Cricetulus griseus; procedure, shortened: as §1
[13] = Partition coefficient at pH 7.4 by shake-flask method; type: physicochemical; conditions: octanol/water
Procedure, shortened: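 Octanol-water partition coefficient by shake-flask at pH 7.4, reported with SEM.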

[14] = system: V79; assay: Antiproliferative activity against chinese hamster wild-type V79 NTR-ve cells after 18 hrs; type: functional, cell-based; conditions: Cricetulus griseus, V79, 18 h
[15] = system: WiDr; assay: Antiproliferative activity against human WiDr NTRneo cells after 18 hrs; type: functional, cell-based
[16] = system: WiDr; assay: Selectivity ratio of IC50 for WiDr NTR-ve cells to IC50 for WiDr NTRneo cells; type: functional, Homo sapiens
[17] = Solubility in alpha MEM; type: physicochemical
Procedure, shortened: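 Solubility (mM) in α-MEM with 5% fetal calf serum at ambient temperature, measured by HPLC.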

[18] = Selectivity ratio of IC50 for Skov3 NTR-ve cells to IC50 for Skov3 NTRneo cells; type: functional, Homo sapiens
[19] = Antiproliferative activity against human Skov3 NTRneo cells after 18 hrs; type: functional, cell-based; conditions: SK-OV-3, 18 h
[20] = system: V79; assay: Antiproliferative activity against chinese hamster V79 NTRpuro cells after 18 hrs; type: functional, cell-based; conditions: Cricetulus griseus, V79, 18 h
[21] = system: V79; assay: Clonogenic survival ratio of 3% V79 NTRpuro cells to 97% V79 NTRoua cells in co-culture; type: functional, Cricetulus griseus; procedure, shortened: as §1
[22] = system: WiDr; assay: Antitumor activity against mixed human 10% WiDr NTRneo/ 90% WiDr tumor cells injected in CD1 nude mouse assessed as growth delay at 1330 umol/kg, ip in DMSO; type: functional
Procedure, shortened: (§3)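 WiDr-NTRneo tumours (100% NTR+ve, or 1:9 NTR+ve:NTR-ve mixtures) in CD-1 nude mice, given a single i.p. dose at MTD. Read-out is median growth delay to 15 mm mean diameter, plus tumours not palpable 100 days after treatment. Aziridine given at 200 µmol/kg as positive control in every experiment.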

[23] = system: WiDr; assay: Antitumor activity against human 100% WiDr NTRneo tumor cells injected in CD1 nude mouse assessed as growth delay at 1330 umol/kg, ip in DMSO; type: functional; procedure, shortened: as §3
[24] = system: WiDr; assay: Antitumor activity against human 100% WiDr NTRneo tumor cells injected in CD1 nude mouse assessed as growth delay at 562 umol/kg, ip in DMSO/PEG; type: functional; procedure, shortened: as §3
[25] = Toxicity in ip dosed CD1 nude mouse in DMSO/PEG; type: organism-based; conditions: in vivo; procedure, shortened: as §2
[26] = system: WiDr; assay: Antitumor activity against mixed human 10% WiDr NTRneo/ 90% WiDr tumor cells injected in CD1 nude mouse assessed as growth delay at 1780 umol/kg, ip in DMSO; type: functional; procedure, shortened: as §3
[27] = system: EMT6; assay: Antitumor activity against mixed mouse EMT6/EMT6 NTRpuro cells injected in CD1 nude mouse assessed as cell kill at 562 umol/kg, ip in DMSO/PEG after 18 hrs; type: functional
[28] = Toxicity in ip dosed CD1 nude mouse in DMA/PEG; type: organism-based; conditions: in vivo; procedure, shortened: as §2
[29] = system: WiDr; assay: Antitumor activity against human 100% WiDr NTRneo tumor cells injected in CD1 nude mouse assessed as growth delay at 200 umol/kg, ip in DMA/PEG; type: functional; procedure, shortened: as §3
[30] = system: EMT6; assay: Antitumor activity against mixed mouse EMT6/EMT6 NTRpuro cells injected in CD1 nude mouse assessed as cell kill at 200 umol/kg, ip in DMA/PEG after 18 hrs; type: functional
[31] = system: WiDr; assay: Antitumor activity against mixed human 10% WiDr NTRneo/ 90% WiDr tumor cells injected in CD1 nude mouse assessed as growth delay at 200 umol/kg, ip in DMA/PEG; type: functional; procedure, shortened: as §3

SMILES	IC50 [2]	IC50 [3]	Ratio IC50 [4]	Activity [5]	MTD [6]	IC50 [7]	remaining at 24 h [8]	Ratio IC50 [9]	Activity [10]	IC50 [11]	Activity [12]	logD [13]	IC50 [14]	IC50 [15]	Ratio IC50 [16]	solubility [17]	Ratio IC50 [18]	IC50 [19]	IC50 [20]	Ratio [21]	other results
O=C(NO)c1cc(N(CCCl)CCCl)c([N+](=O)[O-])cc1[N+](=O)[O-]	111 µM	200 µM	110	>300 µM	133 µmol/kg	0.88 µM	91%	42	>1400 µM	96 µM	43 µM	1.22	51 µM	2.01 µM	55	1400 µM (≈ 514 µg/mL)	124	1.57 µM	1.36 µM		LCK [1]: 0.38
CS(=O)(=O)OCCN(CCI)c1cc(C(N)=O)c([N+](=O)[O-])cc1[N+](=O)[O-]	70 µM	97 µM	529	12 µM	1330 µmol/kg	0.17 µM	72%	311	>200 µM	79 µM	4.2 µM	0.74	101 µM	0.41 µM	172	200 µM (≈ 100 µg/mL)	328	0.31 µM	0.29 µM	0.35	Activity [22]: 15 days; Activity [23]: >82 days
O=C(NCCCO)c1cc(N(CCBr)CCBr)c([N+](=O)[O-])cc1[N+](=O)[O-]	56 µM	72 µM	1670	7 µM	1780 µmol/kg	0.05 µM	83%	135	100 µM	66 µM	3 µM	1.81	37 µM	0.25 µM	224	170 µM (≈ 84.7 µg/mL)	309	0.23 µM	0.28 µM		Activity [24]: >83 days; MTD [25]: 562 µmol/kg; Activity [26]: 7 days; LCK [27]: >3.44
NC(=O)c1cc(N(CCI)CCI)c([N+](=O)[O-])cc1[N+](=O)[O-]	15 µM	30 µM	332	2 µM		0.08 µM	69%	54	>20 µM	25 µM	1.65 µM	2.41	11 µM	0.3 µM	50	40 µM (≈ 21.4 µg/mL)	71	0.43 µM	0.2 µM		MTD [28]: 200 µmol/kg; Activity [29]: 8 days; LCK [30]: 1.48
NC(=O)c1cc(N(CCCl)CCCl)c([N+](=O)[O-])cc1[N+](=O)[O-]	703 µM	803 µM	261	120 µM		1.85 µM	99%	42	>1000 µM	442 µM	98 µM	1.52	490 µM	9.5 µM	93	750 µM (≈ 263 µg/mL)	98	9.5 µM	17 µM		MTD [28]: 200 µmol/kg; Activity [31]: 11 days; Activity [29]: 29 days; LCK [30]: 2.29
CS(=O)(=O)OCCN(CCBr)c1cc(C(=O)NCC(O)CO)c([N+](=O)[O-])cc1[N+](=O)[O-] (stereo unspecified)	804 µM	1110 µM	527	>1300 µM	1330 µmol/kg	1.6 µM	63%	1660	>1300 µM	712 µM	70 µM	-0.05	733 µM	3 µM	272	1300 µM (≈ 688 µg/mL)	640	1.7 µM	1 µM	<0.05	Activity [22]: 9 days; Activity [23]: 55 days
NC(=O)c1cc(N2CC2)c([N+](=O)[O-])cc1[N+](=O)[O-] [TRETAZICAR]	54.5 µM	174 µM	947	173 µM		0.098 µM		2090	1400 µM	83 µM	23 µM	0.14	374 µM	1.14 µM	51.1		317	0.64 µM	0.26 µM	0.14	MTD [28]: 200 µmol/kg; Activity [31]: 14 days; Activity [29]: >88 days; LCK [30]: 3.16
